Here are results for 16 compounds from ChEMBL document CHEMBL1145896, “5-Substituted-2,4-diamino-6-[2-(phosphonomethoxy)ethoxy]pyrimidines-acyclic nucleoside phosphonate analogues with antiviral activity” (J Med Chem, 2003).

Experiment [1] has as its system Cytomegalovirus. Description: Antiviral activity against AD169 strain of cytomegalovirus (CMV) in HEL ([…]) cells. The experiment is classed as functional, organism-based. The method, boiled down: (§1)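 Inhibition of virus-induced cytopathicity. HSV-1 and HSV-2 were tested in E6SM cells; VZV and CMV in HEL cells. Confluent monolayers were inoculated with 100 CCID50 of virus. After 1–2 h adsorption, residual virus was removed and compound was added at serial concentrations (400, 200, 100, ... μg/mL). Cytopathicity was scored once untreated infected controls reached complete CPE.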

Experiment [2] relates to Human alphaherpesvirus 3. The experiment can be described thus: Antiviral activity against OKA strain of VZV in HEL ([…]) cells. The experiment is classed as functional, organism-based. Also noted: unit not given here. The method, boiled down:
as §1

Experiment [3] concerns CCRF-CEM. Description: Cytotoxicity against CEM (human lymphoblastic leukemia) cells in vitro. Type of experiment: functional.
In experiment [4] the test system is Human alphaherpesvirus 3. Description: Antiviral activity against 07/1 strain of VZV in HEL ([…]) cells. The experiment is classed as functional, organism-based. The method, boiled down:
as §1

A short description of experiment [5]: Antiviral activity against vaccinia virus in HEL ([…]) cells. Type of experiment: functional, cell-based.
The test system of experiment [6] is Cytomegalovirus. The experiment can be described thus: Antiviral activity against Davis strain of cytomegalovirus (CMV) in HEL ([…]) cells. The experiment is classed as functional, organism-based. A digest of the protocol: as §1
Experiment [7] relates to Human immunodeficiency virus 2. The experiment can be described thus: Antiviral activity against HIV-2 (ROD) in CEM (human leukemia) cells. The experiment is classed as functional, organism-based. The conditions noted are these: ccrf-cem. The method, boiled down:
(§2)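 Human CEM cells (~3 × 10^5 cells/mL) were infected with 100 CCID50 per mL of HIV-1 (IIIB) or HIV-2 (ROD) and seeded into wells containing compound dilutions. After 4 days at 37 °C, syncytium (giant cell) formation was examined microscopically.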

Experiment [8] concerns Moloney murine sarcoma virus. Description: Antiviral activity against murine sarcoma virus. The experiment is classed as functional, organism-based. A digest of the protocol:
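Murine C3H/3T3 embryo fibroblasts were seeded at 5 × 10^5 cells/mL. After 24 h, cells were infected with 80 focus-forming units of MSV (from mouse tumours) for 90–120 min at 37 °C. Medium was then replaced by fresh medium containing varied compound concentrations, and MSV-induced transformation was the read-out.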

For experiment [9], the system named is Human immunodeficiency virus 1. The experiment can be described thus: Antiviral activity against HIV-1 (IIIB) in CEM (human leukemia) cells. Type of experiment: functional, organism-based. To be noted: ccrf-cem. A digest of the protocol: as §2
Experiment [10] in a line: Antiviral activity against KOS strain of HSV-1 in E6SM cells. The experiment is classed as functional, cell-based, herpes simplex virus. A digest of the protocol:
as §1

Experiment [11] in a line: Antiviral activity against G strain of HSV-2 in E6SM cells. The experiment is classed as functional, cell-based, herpes simplex virus. The method, boiled down:
as §1

The term CC50 denotes the concentration that lowers cell viability or growth by half. As to `Nc1nc(N)c(Cc2ccccc2)c(OCCOCP(=O)(O)O)n1`, the EC50 in experiment [1] is given as > 0.15 uM ml-1; in [2], > 0.15; in experiment [4], > 0.15 uM ml-1; in experiment [5] it was > 1.2 uM ml-1; in experiment [6], > 0.15 uM ml-1; in experiment [7], > 0.3 uM ml-1. In addition, the EC50 is reported as > 1.12 uM ml-1 in experiment [8], > 0.3 uM ml-1 in experiment [9] and > 1.2 uM ml-1 in experiment [10]. For the same compound, the CC50 in experiment [3] was > 300 µM.

`N#CCc1c(N)nc(N)nc1OCCOCP(=O)(O)O`: the EC50 in experiment [1] is on record as > 0.15 uM ml-1; in experiment [11], > 1.2 uM ml-1; in experiment [2], 0.14; in [4], 0.11 uM ml-1; in experiment [5], > 1.2 uM ml-1; in [6], > 0.15 uM ml-1. Also, the EC50 is on record as > 0.3 uM ml-1 in [7], 0.3 uM ml-1 in [8], > 0.3 uM ml-1 in [9] and > 1.2 uM ml-1 in experiment [10]. Also, the cytotoxic concentration (CC50) in [3] is > 300 µM.

In the case of `Nc1nc(N)c(Br)c(OCCOCP(=O)(O)O)n1`, the EC50 in experiment [1] was > 0.15 uM ml-1; in experiment [11] it was 0.7 uM ml-1; in experiment [4] it was > 0.15 uM ml-1; in [5], 0.7 uM ml-1; in experiment [7] it was 0.0095 uM ml-1; in [8] it was 0.007 uM ml-1. The EC50 in experiment [9] amounted to 0.0073 uM ml-1; in experiment [10] it was 0.7 uM ml-1. For the same compound, in experiment [3], the cytotoxic concentration (CC50) was > 300 µM.

Consider `C=CCc1c(N)nc(N)n(CCOCP(=O)(O)O)c1=O`, for which the EC50 in experiment [1] is given as > 0.15 uM ml-1; in experiment [11], 0.77 uM ml-1; in experiment [2], > 0.15; in [4] it was > 0.15 uM ml-1; in experiment [5] it was > 1.2 uM ml-1; in experiment [6], > 0.15 uM ml-1. The EC50 in experiment [7] is reported as > 0.3 uM ml-1; in experiment [8], > 1.12 uM ml-1; in experiment [9] it was > 0.3 uM ml-1; in experiment [10], > 1.2 uM ml-1. Moreover, the cytotoxic concentration (CC50) in experiment [3] was > 300 µM.

`C=CCc1c(N)nc(N)nc1OCCOCP(=O)(O)O`: the EC50 in [1] is given as > 0.15 uM ml-1; in experiment [11], 0.79 uM ml-1; in [2] it was > 0.15; in experiment [4] it was > 0.15 uM ml-1; in [5], > 1.2 uM ml-1; in experiment [6], > 0.15 uM ml-1. Besides, the EC50 is reported as > 0.3 uM ml-1 in [7], > 1.12 uM ml-1 in experiment [8], > 0.3 uM ml-1 in [9] and > 1.2 uM ml-1 in experiment [10]. Also, the CC50 in experiment [3] was > 300 µM.

For `Nc1nc(N)c(Cl)c(OCCOCP(=O)(O)O)n1`, the EC50 in experiment [1] is reported as > 0.12 uM ml-1; in [11], > 1.2 uM ml-1; in [5], > 1.2 uM ml-1; in experiment [6], > 0.6 uM ml-1; in [7], 0.0044 uM ml-1; in experiment [8] it was 0.0028 uM ml-1. Further, the EC50 in [9] is 0.0031 uM ml-1; in [10], > 1.2 uM ml-1. The CC50 in experiment [3] is 300 µM.

As for `Nc1nc(N)n(CCOCP(=O)(O)O)c(=O)c1CC(=O)O`, the EC50 in [1] is reported as > 0.15 uM ml-1; in experiment [11], > 1.2 uM ml-1; in experiment [2], > 0.15; in experiment [4], > 0.15 uM ml-1; in experiment [5] it was > 1.2 uM ml-1; in experiment [6] it was > 0.15 uM ml-1. For the same compound, the EC50 in experiment [7] is > 0.3 uM ml-1; in experiment [8], 0.082 uM ml-1; in experiment [9], > 0.3 uM ml-1; in experiment [10], > 1.2 uM ml-1. Also, in experiment [3], the CC50 is > 300 µM.

Consider `Nc1nc(N)n(CCOCP(=O)(O)O)c(=O)c1Cc1ccccc1`, for which the EC50 in [1] was > 0.15 uM ml-1; in [11] it was > 1.2 uM ml-1; in [2], > 0.15; in experiment [4] it was > 0.15 uM ml-1; in experiment [5], > 1.2 uM ml-1; in experiment [6], > 0.15 uM ml-1. Also, the EC50 is listed as > 0.3 uM ml-1 in experiment [7], > 1.12 uM ml-1 in [8], > 0.3 uM ml-1 in experiment [9] and > 1.2 uM ml-1 in experiment [10]. Moreover, the CC50 in [3] is > 300 µM.

Take `Nc1nc(N)c(-c2ccccc2)c(OCCOCP(=O)(O)O)n1`: the EC50 is recorded as > 0.15 uM ml-1 in [1]; > 1.2 uM ml-1 in [11]; > 0.15 in experiment [2]; > 0.15 uM ml-1 in [4]; > 1.2 uM ml-1 in experiment [5]; > 0.15 uM ml-1 in experiment [6]. Besides, the EC50 is > 0.3 uM ml-1 in experiment [7], > 1.12 uM ml-1 in experiment [8], > 0.3 uM ml-1 in experiment [9] and > 1.2 uM ml-1 in experiment [10]. In addition, the CC50 in experiment [3] is > 300 µM.

As to `Nc1nc(N)c(CC(=O)O)c(OCCOCP(=O)(O)O)n1`, the EC50 is > 0.15 uM ml-1 in [1]; > 1.2 uM ml-1 in [11]; > 0.15 in [2]; > 0.15 uM ml-1 in [4]; > 1.2 uM ml-1 in experiment [5]; > 0.15 uM ml-1 in [6]. For the same compound, the EC50 in [7] was > 0.3 uM ml-1; in experiment [8], 0.046 uM ml-1; in [9], > 0.3 uM ml-1; in [10] it was > 1.2 uM ml-1. In [3], the CC50 was > 300 µM.

On to `Nc1cc(OC[C@H](CO)OCP(=O)(O)O)nc(N)n1`, for which the EC50 in experiment [1] was found to be 0.13 uM ml-1; in experiment [11], 0.017 uM ml-1; in [2] it was 0.00017; in experiment [4], 0.00024 uM ml-1; in experiment [5] it was 0.0065 uM ml-1; in experiment [6] it was 0.12 uM ml-1. Besides, the EC50 in experiment [7] is listed as 0.014 uM ml-1; in [8] it was > 0.0027 uM ml-1; in [9] it was > 0.014 uM ml-1; in experiment [10], 0.0048 uM ml-1. It took 23 µM to reach half-maximal cytotoxicity in experiment [3] (CC50).

On to `Nc1nc(N)n(CCOCP(=O)(O)O)c(=O)c1C1CC1`, for which the EC50 in experiment [1] is > 0.15 uM ml-1; in [11] it was > 1.2 uM ml-1; in [4], > 0.15 uM ml-1; in experiment [5], > 1.2 uM ml-1; in experiment [7], > 0.3 uM ml-1; in experiment [8], > 1.12 uM ml-1. Also, the results for the EC50 in experiment [9] and in experiment [10] were > 0.3 uM ml-1 and > 1.2 uM ml-1, respectively. For the same compound, the CC50 in [3] was > 300 µM.

`N#CCc1c(N)nc(N)n(CCOCP(=O)(O)O)c1=O`: the EC50 is given as > 0.15 uM ml-1 in experiment [1]; > 1.2 uM ml-1 in experiment [11]; > 0.15 in experiment [2]; 0.084 uM ml-1 in experiment [4]; > 1.2 uM ml-1 in experiment [5]; > 0.15 uM ml-1 in [6]. The EC50 in experiment [7] is reported as > 0.3 uM ml-1; in experiment [8] it was 0.3 uM ml-1; in experiment [9] it was > 0.3 uM ml-1; in experiment [10], > 1.2 uM ml-1. Moreover, the cytotoxic concentration (CC50) in experiment [3] was > 300 µM.

In the case of `Cc1c(N)nc(N)n(CCOCP(=O)(O)O)c1=O`, the EC50 is > 0.15 uM ml-1 in [1]; > 1.2 uM ml-1 in [11]; > 0.15 uM ml-1 in experiment [4]; > 1.2 uM ml-1 in experiment [5]; > 0.3 uM ml-1 in experiment [7]; > 1.12 uM ml-1 in experiment [8]. The EC50 in experiment [9] is given as > 0.3 uM ml-1; in experiment [10], > 1.2 uM ml-1. Besides, the CC50 in experiment [3] is > 300 µM.

Regarding `Nc1ncnc2c1ncn2CCOCP(=O)(O)O` [ADEFOVIR], the EC50 in experiment [1] is listed as 0.1 uM ml-1; in [11], 0.024 uM ml-1; in experiment [5] it was > 0.17 uM ml-1; in experiment [6], 0.27 uM ml-1; in experiment [7], 0.0066 uM ml-1; in [8], 0.0022 uM ml-1. The EC50 in [9] is recorded as 0.0033 uM ml-1; in [10] it was 0.024 uM ml-1. In addition, half-maximal cytotoxicity in experiment [3] (CC50) was put at 56 µM.

Take `C[C@H](Cn1cnc2c(N)ncnc21)OCP(=O)(O)O` [TENOFOVIR ANHYDROUS]: the EC50 in [1] is listed as > 0.17 uM ml-1; in experiment [11], > 0.17 uM ml-1; in experiment [4] it was 0.17 uM ml-1; in experiment [5], > 0.17 uM ml-1; in [6] it was > 0.17 uM ml-1; in experiment [7] it was 0.0014 uM ml-1. Further, the EC50 in experiment [8] was 0.0046 uM ml-1; in [9], 0.0012 uM ml-1; in experiment [10], > 0.17 uM ml-1. The compound also had a CC50 in [3] of 410 µM.
